Data published in PubChem BioAssay AID1027 (Sanford-Burnham Center for Chemical Genomics, 2008).
Screen size: about 200,000 compounds; fewer than 10 were called active.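 The calls were made as follows: active = luciferase activation factor, scaled between plate controls, of at least 2 with compound at 10 µM; inactive = the rest.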 The list is a sample of the results.

Target: Luciferin 4-monooxygenase (Photinus pyralis) (UniProt P08659)
Experiment: FLuc activators, initial screening, artefact control for FLuc-dependent activation tests, biochemical, ATPlite luminescence (AID 1027)
Settings: ATPlite luciferase biochemical, 10 min, at 10 µM, active compounds read high, 0 = ATP-free wells, 1 = DMSO control
In short: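 Assay system: Luciferase/luciferin detection reagent, cell-free biochemical luciferase assay / Also added: ATP substrate / Schedule: 10 min at ambient temperature / Measured by: luminescence measurement of luciferase light output / Benchmarks: low control with PBS replacing ATP, high control enzyme plus ATP without compound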

Luciferin 4-monooxygenase (Photinus pyralis), sequence (P08659 whole entry, looked up): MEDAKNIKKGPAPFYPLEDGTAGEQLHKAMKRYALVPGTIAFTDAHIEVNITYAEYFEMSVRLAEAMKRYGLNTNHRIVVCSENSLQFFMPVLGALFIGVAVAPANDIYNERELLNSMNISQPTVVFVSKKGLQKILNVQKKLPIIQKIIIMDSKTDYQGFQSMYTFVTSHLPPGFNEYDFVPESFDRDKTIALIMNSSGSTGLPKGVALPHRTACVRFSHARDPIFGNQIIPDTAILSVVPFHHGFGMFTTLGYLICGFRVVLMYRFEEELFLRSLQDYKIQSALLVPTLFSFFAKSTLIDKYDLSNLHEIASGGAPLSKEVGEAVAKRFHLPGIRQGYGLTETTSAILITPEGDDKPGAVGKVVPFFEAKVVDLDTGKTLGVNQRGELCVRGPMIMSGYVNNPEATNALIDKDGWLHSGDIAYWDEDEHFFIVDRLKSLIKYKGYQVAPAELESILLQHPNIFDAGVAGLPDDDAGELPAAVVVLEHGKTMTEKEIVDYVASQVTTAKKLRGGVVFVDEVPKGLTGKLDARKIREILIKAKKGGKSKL

Activation factor, inactive:
CCn1c(-c2ccncc2)n[nH]c1=S 1, O=C(COC(=O)c1cccc(Br)c1)Nc1cccc2c1C(=O)c1ccccc1C2=O 1, O=c1[nH]n2c(-c3ccccc3)nc(O)c2c2ccccc12 1, N/C(Cc1ccc([N+](=O)[O-])cc1)=N\OC(=O)C1CCCCC1 1, Cc1c(-c2cccc(Cl)c2)nc2ccccc2c1C(=O)OCC(=O)N(C)C1CCS(=O)(=O)C1 (configuration not stated) 1, COCCCNCCOCCOc1ccc(Cl)cc1Br 1, CC(=O)Nc1ccc(SCC(=O)Nc2ccccc2Oc2ccccc2)cc1 1, Cc1cc(Oc2ccc(Cl)cc2)nc(SCC(=O)c2ccccc2)n1 1, C/C(=N\Nc1ccc([N+](=O)[O-])cc1)c1ccc(-n2nncc2C(C)(C)C)cc1 1, Cc1cccc(C)c1NC(=O)CNC(=O)Cc1ccc(Br)cc1 1.1, Cc1ccc(C(=O)C(=S)N2CCOCC2)cc1 1.1, Cc1ccc(N(CCC(=O)O)S(=O)(=O)c2cccc(C(F)(F)F)c2)cc1 1, Cc1ccc(NN=Nc2nc3c([nH]2)c(=O)n(C)c(=O)n3C)cc1 1, O=C(N/N=C/c1ccc(Cl)cc1)c1nc2ccc([N+](=O)[O-])cc2c(=O)[nH]1 1, CC(=O)Nc1ccc(NC(=O)CSc2nnc(COc3ccccc3C)n2CC2CCCO2)cc1 (configuration not stated) 1, Fc1cc(Br)ccc1NC(=S)Nc1cccnc1 1.1, O=c1cc(CN2CCN(S(=O)(=O)/C=C/c3ccccc3)CC2)c2ccc(O)cc2o1 1, CC1(C)CN(c2ccc(-c3ccnc4ncnn34)cc2)C1=O 1, CN(C)CCOc1ccc(Cl)cc1C(C)(C)C 1.1, CCNC(=S)N1CCN(c2ncccn2)CC1 1, CCc1nnc(NS(=O)(=O)c2ccc(NC(=S)NC(=O)/C=C/c3cccs3)cc2)s1 1, COC(=O)C[n+]1cccc2ccccc21 1, Cc1cccc(N2CCN(C(=O)c3cccc(S(=O)(=O)N4CCc5ccccc5C4)c3)CC2C)c1 (configuration not stated) 1.1, CC(=O)NC(Cc1ccc(F)c(F)c1)C(=O)NC1CCN(C(=O)c2ccc(C)cc2)CC1 (configuration not stated) 1.1, CCCCN(CC)C(=O)c1ccccc1Oc1ccccc1 1, Cc1ccccc1C1CC(c2cccs2)=NN1S(C)(=O)=O (configuration not stated) 1.1, CCn1nc(C)cc1C(=O)N1CCCC(C(=O)c2cccc(OC)c2)C1 (configuration not stated) 0.9, C=C(C)c1cccc(C(C)(C)NC(=O)NCCN(CC)CC)c1 1, Clc1ccc(-c2csc(-c3ccncc3)n2)cc1 0.9, COCCNC(=S)Nc1cc(S(=O)(=O)N2CCOCC2)ccc1N1CCCCC1 1, CC(C)OCCCNC(=O)c1ccc(C2SCC(=O)N2Cc2ccco2)cc1 (configuration not stated) 1, COc1cccc(-n2c(=S)[nH]c3c(oc4ccccc43)c2=O)c1 1, CCc1cc(CNC(=O)CC2C(=O)NCCN2CC2CCCCC2)on1 (configuration not stated) 1.1, CCCCOC(=O)c1ccc(NC(c2ccc(C)cc2)P(=O)(OC)OC)cc1 (configuration not stated) 1, CC1=C(C(=O)Nc2cc(C)ccn2)C(c2cnn(C)c2)C2=C(CC(c3ccccc3)CC2=O)N1 (configuration not stated) 1.1, COc1cc(NC(=O)CSc2nnc3ccc(-c4ccncc4)nn23)cc(OC)c1 1, COc1ccc(CN2CCNC(=O)C2CC(=O)N(C)Cc2ccccn2)cc1OC (configuration not stated) 1, Cc1cc(C(=O)N/N=C\C(Br)=C\c2ccccc2)c(C)o1 0.8, O=C(Cn1nnc2ccccc2c1=O)NCc1ccc(Cl)cc1 1, O=C1CCCN1CCCNC(=S)Nc1ccc(F)c(Cl)c1 1, Cc1c(CN2CCCC(C(=O)c3cccc(Cl)c3)C2)c(=O)n(-c2ccccc2)n1C (configuration not stated) 1, Cc1ccc(-c2csc(NC(=O)Cn3[nH]c(=O)c4ccccc4c3=O)n2)cc1 1, CC[n+]1c(C)n(-c2ccccc2)c2ccc(NC(C)=O)cc21 1, O=S(=O)(c1ccccc1)c1nc(-c2ccccc2F)oc1NCc1cccnc1 1.1, C/C(=N\NC(=S)NCc1ccccc1)c1ccc(Cl)cc1 1, CCCc1cc(-c2nc(-c3ccc(C)cc3)cs2)ccn1 1, CSCC[C@H](NC(=O)OC(C)(C)C)C(=O)N/N=C/c1cc2ccc(C)cc2nc1Cl 1.1, CCOC(=O)c1[nH]c2c(c1-c1ccccc1)C(=O)CC(c1ccc(Cl)cc1)C2 (configuration not stated) 1, Cc1ccc(-n2ncc3c(=O)n(-c4ccc(C)c(C)c4)c(-c4ccco4)nc32)cc1 1, COc1cc(NC(=O)COC(=O)CSc2ccc3ccccc3c2)c(C)cc1[N+](=O)[O-] 1.1, CNC(=O)c1[nH]cnc1C(=O)N[C@@H](CC(C)C)C(=O)OCc1ccccc1 1.1, CCN(CCCNC(=O)CCn1c(=O)[nH]c2ccsc2c1=O)c1ccccc1 1, CCc1ccc(C2C(C#N)=C(N)N(N(C)C)C3=C2C(=O)CCC3)s1 (configuration not stated) 1, O=C(CCCNS(=O)(=O)c1cccc2nsnc12)NCCN1CCN(c2ccccc2F)CC1 1.1, Cc1ccc(NC(=O)CSc2nc(CSc3ccc(C)cc3)cc(=O)[nH]2)cc1 0.9, Cc1cccc(N2CCN(C(=O)c3cnn4c(C(F)F)cc(-c5ccccc5)nc34)CC2)c1C 1, Cc1ccc(NC(=O)CN2CCCCC2)c2c1CC(C)(C)O2 1, CC[C@H](C)[C@@H](C(=O)N1CCNCC1)n1cc([C@@H](N)Cc2ccc(O)cc2)nn1 1.1, CCN(CC)CCNc1nc(-c2ccc(OC(F)F)cc2)c(C)s1 1, CNC(=O)/C(C#N)=C/c1c(F)cccc1Cl 1, Clc1ccc(-c2cc(C3CCNCC3)[nH]n2)c(Cl)c1 1, COc1ccc(C2=NN(c3nc4ccccc4s3)C(=O)C2)cc1 0.4, CCO[C@H]1OC(C(=O)N2CCCCCCC2)=C[C@@H](c2ccc(C(F)(F)F)cc2)[C@@H]1CCCO 1.1, Cc1nn(Cc2ccc(F)cc2)c(C)c1NC(=O)c1cccnc1Cl 1.1, O=C(CCN1C(=O)c2ccccc2C1=O)C1=NN[C@@H]2C(=O)N(c3ccc(F)cc3)C(=O)[C@H]12 1, CCOc1ccc(-c2ccc(SCC(=O)N3CCOCC3)nn2)cc1 0.2, Cc1scc(C(=O)NNC(=S)NCC(C)C)c1C 1, CCCn1nc(C(=O)N2CCCc3ccccc32)c2ccccc2c1=O 1.1, Cc1ccc2cc(CCNC(=O)c3ccc4c(c3)OCO4)c(=O)[nH]c2c1 1.1, COc1ccc2oc(=O)c(C(=O)NCc3ccccn3)cc2c1 0.9, Cc1ccc2c(c1)C1CN(C)CCC1N2C(=O)c1ccccc1NS(=O)(=O)c1ccc(F)cc1C (configuration not stated) 1.1, CCOc1ccc(CCNC(=O)C2=C(C)C(=O)OC23CCC(C)CC3)cc1OCC (configuration not stated) 1.1, COc1ccc(NS(=O)(=O)c2ccc(O)c(C(=O)OCC(=O)NC3CCCCC3)c2)cc1 1.1, Cc1cccc(N=Nc2c(O)[nH]c3ccc(F)cc23)c1 0.9, NC1=NC(=O)C(Cc2cccc(Cl)c2)S1 (configuration not stated) 1, CN(C)c1ccnc(Nc2ccc(F)cc2)c1C#N 1, COc1ccc(NC(=O)N2CCCC(c3nc(-c4ccc(F)cc4)no3)C2)cc1 (configuration not stated) 1, CN1CCN(c2ccc(NC(=O)c3ccc4c(c3)[nH]c(=O)n4Cc3ccc(F)cc3)cc2)CC1 1, COc1ccc(NC(=O)CN2C(=O)C(c3ccccc3)=NC23CCCCCC3)cc1OC 1, CC(NC(=O)COC(=O)c1ccc(Cl)cc1O)c1ccc(F)cc1 (configuration not stated) 1, CCOc1cccc(OCCCOc2cccc3cccnc23)c1 1, S=c1[nH]nc(NCCc2ccccc2)s1 0.9, COc1ccc(C(=O)N2CCC(C(=O)Nc3ccc(C)cc3)CC2)cc1 1, COc1cccc(/C=C2\SC(=N)N(c3ccc(F)cc3)C2=O)c1 1.1, O=[N+]([O-])/C(N=Nc1ccccc1)=N\Nc1ccccc1 1.1, COc1ccc(CC(=O)N[C@@H](CCSC)c2nc3ccccc3[nH]2)cc1 1.1, O=C(NCc1ccccn1)c1cc(Br)ccc1Cl 1, CC1CCN(c2ccc(C(=O)Nc3nnc(C4CC4)s3)cc2[N+](=O)[O-])CC1 1, Cc1cccc(N2C(=O)CC(SC(N)=Nc3ccccc3)C2=O)c1 (configuration not stated) 1.1, COc1cc(/C=C/CO)cc(OC)c1O[C@@H]1O[C@H](CO)[C@@H](O)[C@H](O)[C@H]1O 1, Cc1ccc2[nH]cc(CCCN3C(=O)c4ccccc4C3=O)c2c1 1, COc1ccc(NC(=O)C(NC(C)=O)C(=O)NCc2ccccc2Cl)cc1 (configuration not stated) 1, CC(OC(=O)CCc1nc(=O)c2ccccc2n1C)C(=O)NCc1ccc2c(c1)OCO2 (configuration not stated) 1.1, CO/N=C(\N)c1ccc([N+](=O)[O-])cc1 1.1, Cc1ccc(CCCOC(=O)C[N+]2(C)CCCCC2)cc1 1, O=C(Cc1ccccc1)Nc1cccc(C(=O)N/N=C/c2ccco2)c1 0.9, Cc1ccc(CSc2nc3[nH]ncc3c(=O)[nH]2)cc1 0.6, COc1ccccc1NC(=O)C[n+]1ccccc1 1, COc1cc(C(=O)N2C(=O)c3cccc(N)c3C2=O)cc(OC)c1OC 1, CCOC(=O)C1CCCN(C(=O)c2cccc(S(=O)(=O)N3CCOCC3)c2)C1 (configuration not stated) 1, COc1cccc(NC(=O)C(Sc2nc3ccccc3c(=O)n2CC(C)C)c2ccccc2)c1 (configuration not stated) 1, Cc1cs/c(=N\N=C\c2ccc(O)cc2)n1Cc1ccco1 1
